The record followed here is ChEMBL document CHEMBL1154438, “Synthesis, spectral studies and antiamoebic activity of new 1-N-substituted thiocarbamoyl-3-phenyl-2-pyrazolines” (Eur J Med Chem, 2009).

Molecules are shown by their SMILES.

In the assay the test system is Entamoeba histolytica. The experiment in a line: Antiamoebic activity against Entamoeba histolytica HM-1:IMSS after 72 hrs by microdilution assay. Type of assay: functional, organism-based. In outline: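 E. histolytica trophozoites grown in TYIS-33 medium; compounds dissolved in DMSO and diluted in medium to a 1 mg/mL stock, then two-fold serial dilutions in wells. Inoculum 1.7 × 10⁴ organisms/well, gassed with nitrogen, 37 °C for 72 h. Cells methanol-fixed and eosin-stained, dye released with 0.1 N NaOH, OD 490 nm read. Percent inhibition versus log dose, IC50 from linear regression.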
As for `CN(C(=S)N1CCC(c2cccc(Cl)c2)=N1)C1CCCCC1`, the half-inhibitory concentration (IC50) was determined as 3710 nM.

`Fc1ccc(NC(=S)N2CCC(c3cccc(Br)c3)=N2)c(F)c1` gave an IC50 of 670 nM.

Regarding `S=C(N1CCC(c2cccc(Br)c2)=N1)N1CCCc2ccccc21`, the midpoint of inhibition, the IC50, lay at 2780 nM.

The compound `Fc1ccc(NC(=S)N2CCC(c3cccc(Cl)c3)=N2)c(F)c1` showed a concentration for half-maximal inhibition (IC50) of 510 nM.

For the compound `S=C(N1CCCC1)N1CCC(c2ccccc2)=N1`, the IC50 stood at 3730 nM.

The compound `S=C(N1CCC(c2cccc(Cl)c2)=N1)N1CCCc2ccccc21` showed a half-maximal inhibitory concentration (IC50) of 1770 nM.

On to `Cc1ccccc1NC(=S)N1CCC(c2cccc(Cl)c2)=N1`, for which the IC50 was found to be 1680 nM.

`S=C(N1CCC(c2ccccc2)=N1)N1CCCc2ccccc21`: half-maximal inhibition (IC50) required 6190 nM.

Compound `S=C(N1CCCC1)N1CCC(c2cccc(Cl)c2)=N1` gave a half-inhibitory concentration (IC50) of 2310 nM.

For the compound `CN(Cc1ccccc1)C(=S)N1CCC(c2ccccc2)=N1`, the half-maximal inhibitory concentration (IC50) turned out to be 7310 nM.

For `CN(Cc1ccccc1)C(=S)N1CCC(c2cccc(Cl)c2)=N1`, the IC50 is 2910 nM.

Regarding `Fc1ccc(NC(=S)N2CCC(c3ccccc3)=N2)c(F)c1`, the IC50 worked out at 1760 nM.

`Cc1ccc(NC(=S)N2CCC(c3cccc(Br)c3)=N2)cc1` came in with an IC50 of 5330 nM.

In turn, `S=C(NC1C2CC3CC(C2)CC1C3)N1CCC(c2cccc(Cl)c2)=N1` (stereo not given) showed a 50% inhibitory concentration (IC50) of 470 nM.

On to `CN(C(=S)N1CCC(c2ccccc2)=N1)C1CCCCC1`, for which the IC50 was 5940 nM.

As to `S=C(N1CCCCCC1)N1CCC(c2ccccc2)=N1`, the IC50 was 4390 nM.

In turn, `Cc1cccc(NC(=S)N2CCC(c3ccccc3)=N2)c1` returned an IC50 of 5010 nM.

`Cc1cccc(NC(=S)N2CCC(c3cccc(Cl)c3)=N2)c1` gave a half-inhibitory concentration (IC50) of 2810 nM.

For `Cc1cccc(NC(=S)N2CCC(c3cccc(Br)c3)=N2)c1`, the half-maximal inhibitory concentration (IC50) turned out to be 3350 nM.

`S=C(NC1C2CC3CC(C2)CC1C3)N1CCC(c2cccc(Br)c2)=N1` (stereo not given) had a concentration for half-maximal inhibition (IC50) of 580 nM.

On to `Cc1ccccc1NC(=S)N1CCC(c2ccccc2)=N1`, for which the concentration for half-maximal inhibition (IC50) was found to be 4780 nM.

As to `CN(Cc1ccccc1)C(=S)N1CCC(c2cccc(Br)c2)=N1`, half-maximal inhibition (IC50) required 4440 nM.

In the case of `S=C(NC1C2CC3CC(C2)CC1C3)N1CCC(c2ccccc2)=N1` (stereo not given), the IC50 was 1790 nM.

`S=C(N1CCCCCC1)N1CCC(c2cccc(Br)c2)=N1` had an IC50 of 1090 nM.

In turn, `S=C(N1CCCCCC1)N1CCC(c2cccc(Cl)c2)=N1` gave an IC50 of 890 nM.

`Cc1ccc(NC(=S)N2CCC(c3cccc(Cl)c3)=N2)cc1`: the half-maximal inhibitory concentration (IC50) worked out at 2400 nM.

On to `Cc1ccccc1NC(=S)N1CCC(c2cccc(Br)c2)=N1`, for which the IC50 was determined as 3820 nM.

The compound `S=C(N1CCCC1)N1CCC(c2cccc(Br)c2)=N1` gave an IC50 of 2820 nM.

`Cc1ccc(NC(=S)N2CCC(c3ccccc3)=N2)cc1` showed a half-maximal inhibitory concentration (IC50) of 9560 nM.

Compound `CN(C(=S)N1CCC(c2cccc(Br)c2)=N1)C1CCCCC1` showed a half-maximal inhibitory concentration (IC50) of 5250 nM.

The term IC50 denotes the concentration that gives 50% inhibition. A high value points to weaker potency.
